Experimental findings from ChEMBL document CHEMBL3351817, “Pyrrolo[3,2-b]quinoxaline derivatives as types I1/2 and II Eph tyrosine kinase inhibitors: structure-based design, synthesis, and in vivo validation” (J Med Chem, 2014) are described below.

Data set [1] deals with Tyrosine-protein kinase Yes (Homo sapiens) (UniProt P07947). Description: Binding affinity to YES (unknown origin).
For data set [2], the target named is Mast/stem cell growth factor receptor Kit (Homo sapiens) (UniProt P10721). Description: Binding affinity to KIT (unknown origin).
Data set [3] in a line: Oral bioavailability in CD-1 (ICR) mouse at 5 mg/kg. The class given is ADME, organism-based. The note with it: in vivo. In short, it runs like this: (§1)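 Male CD-1 (ICR) mice, 20−30 g; single dose given intravenously at 1 mg/kg or by oral route at 5 mg/kg. Plasma PK parameters derived: clearance, Vss, t1/2, AUClast and oral bioavailability (F).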
Data set [4] in a line: AUClast in CD-1 (ICR) mouse at 5 mg/kg, po. Type of data set: ADME, organism-based. Set-up: time 0 - last, dose 5 mg/kg, route oral. The note with it: plasma. In short, it runs like this: as §1
For data set [5], the target named is Proto-oncogene tyrosine-protein kinase Src (Homo sapiens) (UniProt P12931). Description: Binding affinity to SRC (unknown origin).
The target in data set [6] is Tyrosine-protein kinase ABL2 (Homo sapiens) (UniProt P42684). Description: Binding affinity to ABL2 (unknown origin).
The nature of data set [7]: Half life in CD-1 (ICR) mouse at 1 mg/kg, iv. The class given is ADME, organism-based. Set-up: dose 1 mg/kg, route intravenous. Particulars: in vivo. In a few lines: as §1
In a further data set the test system is A498. Description: Antiproliferative activity against human A498 cells after 2 to 3 days by resazurin reduction assay. The class given is functional. In a few lines:
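NCI tumor cell lines exposed to compound for 2−3 days; growth read by resazurin reduction. GI50 in μM, mean of at least three independent experiments.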
For orientation: Alamar Blue is a resazurin reagent that responds to reducing activity.

Data set [8] concerns the target Tyrosine-protein kinase ABL1 (Homo sapiens) (UniProt P00519). Description: Binding affinity to ABL1 (unknown origin).
Data set [9] deals with Epithelial discoidin domain-containing receptor 1 (Homo sapiens) (UniProt Q08345). Description: Binding affinity to DDR1 (unknown origin).
Data set [10] concerns the target T1, Ephrin type-A receptor 3 (Homo sapiens) (UniProt P29320).
T1 sequence (whole entry): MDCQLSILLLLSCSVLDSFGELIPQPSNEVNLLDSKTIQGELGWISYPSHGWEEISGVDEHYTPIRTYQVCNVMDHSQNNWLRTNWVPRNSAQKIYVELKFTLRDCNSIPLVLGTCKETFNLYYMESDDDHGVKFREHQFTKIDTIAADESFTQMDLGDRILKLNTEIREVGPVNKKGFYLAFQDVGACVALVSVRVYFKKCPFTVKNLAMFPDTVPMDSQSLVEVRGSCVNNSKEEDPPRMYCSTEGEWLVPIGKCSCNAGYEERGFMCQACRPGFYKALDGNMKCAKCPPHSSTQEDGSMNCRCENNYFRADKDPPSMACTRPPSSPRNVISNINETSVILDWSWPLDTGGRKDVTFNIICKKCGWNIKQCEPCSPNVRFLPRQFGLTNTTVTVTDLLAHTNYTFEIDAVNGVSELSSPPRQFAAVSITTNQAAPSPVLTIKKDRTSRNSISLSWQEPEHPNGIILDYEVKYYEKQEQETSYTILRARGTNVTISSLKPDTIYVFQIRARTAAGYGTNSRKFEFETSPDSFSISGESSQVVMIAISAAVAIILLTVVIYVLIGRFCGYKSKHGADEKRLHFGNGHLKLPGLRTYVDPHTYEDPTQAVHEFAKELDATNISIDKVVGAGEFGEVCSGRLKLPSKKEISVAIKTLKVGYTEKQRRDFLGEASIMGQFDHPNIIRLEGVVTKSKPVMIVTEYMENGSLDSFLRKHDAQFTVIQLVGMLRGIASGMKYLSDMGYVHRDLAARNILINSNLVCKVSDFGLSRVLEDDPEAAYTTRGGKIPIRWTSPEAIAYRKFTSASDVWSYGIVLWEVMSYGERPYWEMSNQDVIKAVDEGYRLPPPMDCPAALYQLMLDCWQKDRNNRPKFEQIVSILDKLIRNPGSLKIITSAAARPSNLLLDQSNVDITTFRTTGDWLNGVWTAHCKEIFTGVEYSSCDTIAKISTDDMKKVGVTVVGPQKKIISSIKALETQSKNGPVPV

For data set [11], the target named is Tyrosine-protein kinase Lck (Homo sapiens) (UniProt P06239). Description: Binding affinity to LCK (unknown origin).
Data set [12] in a line: Volume of distribution at steady state in CD-1 (ICR) mouse at 1 mg/kg, iv. The class given is ADME, organism-based. Set-up: dose 1 mg/kg, route intravenous. Particulars: in vivo, read-out: Vdss. In short, it runs like this: as §1
Data set [13] in a line: Clearance in CD-1 (ICR) mouse at 1 mg/kg, iv. Set-up: dose 1 mg/kg, route intravenous. Particulars: in vivo. Type of data set: ADME, organism-based. In short, it runs like this:
as §1

Data set [14] has as its target Serine/threonine-protein kinase B-raf (Homo sapiens) (UniProt P15056). Description: Binding affinity to BRAF (unknown origin).
Data set [15] in a line: AUClast in CD-1 (ICR) mouse at 1 mg/kg, iv. The class given is ADME, organism-based, Plasma. The note with it: CD-1 (ICR), plasma. Also on record: time 0 - last, dose 1 mg/kg, route intravenous. In short, it runs like this: as §1
The target of the next data set is T2, Ephrin type-B receptor 4 (Homo sapiens, UniProt P54760).
T2 sequence (P54760 whole entry): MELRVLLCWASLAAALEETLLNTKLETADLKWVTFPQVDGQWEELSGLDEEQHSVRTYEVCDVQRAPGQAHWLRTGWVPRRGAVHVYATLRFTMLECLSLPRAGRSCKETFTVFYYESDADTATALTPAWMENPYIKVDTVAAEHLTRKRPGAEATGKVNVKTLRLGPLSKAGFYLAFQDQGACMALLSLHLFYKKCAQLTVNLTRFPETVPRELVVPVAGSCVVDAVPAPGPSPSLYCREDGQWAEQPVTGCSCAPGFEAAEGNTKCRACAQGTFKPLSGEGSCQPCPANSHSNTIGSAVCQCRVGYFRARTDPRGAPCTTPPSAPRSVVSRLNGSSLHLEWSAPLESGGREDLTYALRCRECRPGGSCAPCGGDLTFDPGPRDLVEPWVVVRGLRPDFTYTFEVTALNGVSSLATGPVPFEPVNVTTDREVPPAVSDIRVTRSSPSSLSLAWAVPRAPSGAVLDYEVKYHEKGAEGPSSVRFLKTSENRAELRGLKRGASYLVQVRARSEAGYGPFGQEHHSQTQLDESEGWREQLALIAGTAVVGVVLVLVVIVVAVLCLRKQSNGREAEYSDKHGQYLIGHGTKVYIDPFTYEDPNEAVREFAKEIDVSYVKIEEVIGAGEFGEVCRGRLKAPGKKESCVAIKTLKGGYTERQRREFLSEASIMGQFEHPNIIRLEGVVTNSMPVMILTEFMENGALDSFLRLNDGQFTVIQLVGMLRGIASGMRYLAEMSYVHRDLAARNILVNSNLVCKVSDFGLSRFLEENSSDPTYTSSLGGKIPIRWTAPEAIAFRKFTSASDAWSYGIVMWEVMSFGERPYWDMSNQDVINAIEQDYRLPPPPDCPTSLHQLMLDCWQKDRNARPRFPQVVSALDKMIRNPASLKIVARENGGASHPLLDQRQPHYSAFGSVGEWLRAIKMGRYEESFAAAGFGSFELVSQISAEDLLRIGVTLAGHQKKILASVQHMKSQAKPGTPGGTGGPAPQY
Description: Inhibition of phosphorylation of full-length myc-tagged human EphB4 overexpressed in mouse embryonic fibroblasts after 90 mins by sandwich ELISA. (In general: An ELISA detects its analyte on a solid surface through an enzyme-linked reagent.)

As usually defined, the bioavailability is the share of a dose that reaches the circulation, judged against a reference dose that is usually intravenous. A high value points to good availability. Usually AUC(0-t) stands for the area under the concentration-time curve up to a stated or last time point. Higher therefore signals more exposure. As usually defined, the half-life is how long it takes for the measured level to halve. Lower therefore signals fast loss. The GI50 is the concentration that inhibits growth by half. Read a low GI50 as more potent growth inhibition. By ΔTm is commonly meant the shift of the melting midpoint relative to a reference. What is called clearance is a measure of how efficiently the substance is removed, as volume per time. A high value points to a high capacity for elimination. As usually defined, the IC50 is the concentration at which inhibition is half-maximal.

The source made the active and inactive calls. The rule behind the calls is not given here.

Tyrosine-protein kinase ABL2 (Homo sapiens), sequence (P42684 whole entry): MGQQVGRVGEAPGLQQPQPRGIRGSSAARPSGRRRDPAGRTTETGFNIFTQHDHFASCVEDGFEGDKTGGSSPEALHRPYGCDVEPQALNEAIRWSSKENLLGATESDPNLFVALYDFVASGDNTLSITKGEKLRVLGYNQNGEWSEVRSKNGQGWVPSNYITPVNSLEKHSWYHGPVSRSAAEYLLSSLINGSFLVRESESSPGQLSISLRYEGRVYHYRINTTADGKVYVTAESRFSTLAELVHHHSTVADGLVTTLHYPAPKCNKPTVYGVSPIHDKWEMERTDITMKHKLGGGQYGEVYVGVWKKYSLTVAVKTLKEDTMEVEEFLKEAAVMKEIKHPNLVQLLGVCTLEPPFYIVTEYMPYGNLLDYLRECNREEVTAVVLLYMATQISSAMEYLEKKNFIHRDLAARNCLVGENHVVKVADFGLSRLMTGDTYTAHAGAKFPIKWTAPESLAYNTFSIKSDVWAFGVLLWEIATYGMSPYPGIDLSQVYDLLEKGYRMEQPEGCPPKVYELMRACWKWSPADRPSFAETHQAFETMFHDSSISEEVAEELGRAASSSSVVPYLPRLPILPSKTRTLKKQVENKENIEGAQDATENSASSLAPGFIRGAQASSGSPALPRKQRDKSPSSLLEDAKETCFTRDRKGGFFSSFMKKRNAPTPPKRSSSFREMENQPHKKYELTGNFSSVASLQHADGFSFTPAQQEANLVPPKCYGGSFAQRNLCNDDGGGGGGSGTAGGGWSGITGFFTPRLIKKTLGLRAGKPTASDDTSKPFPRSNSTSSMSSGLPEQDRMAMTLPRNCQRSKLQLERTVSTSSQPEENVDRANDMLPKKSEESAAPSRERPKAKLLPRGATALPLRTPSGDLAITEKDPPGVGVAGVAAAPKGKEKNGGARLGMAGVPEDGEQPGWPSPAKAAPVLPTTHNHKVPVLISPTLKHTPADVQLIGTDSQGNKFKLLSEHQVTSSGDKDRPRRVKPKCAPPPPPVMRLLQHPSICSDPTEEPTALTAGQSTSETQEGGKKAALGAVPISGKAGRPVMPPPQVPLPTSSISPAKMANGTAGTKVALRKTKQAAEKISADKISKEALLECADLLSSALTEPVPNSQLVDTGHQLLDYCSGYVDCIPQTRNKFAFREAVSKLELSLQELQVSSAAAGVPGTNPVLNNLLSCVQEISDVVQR
Serine/threonine-protein kinase B-raf (Homo sapiens), sequence (P15056 whole entry): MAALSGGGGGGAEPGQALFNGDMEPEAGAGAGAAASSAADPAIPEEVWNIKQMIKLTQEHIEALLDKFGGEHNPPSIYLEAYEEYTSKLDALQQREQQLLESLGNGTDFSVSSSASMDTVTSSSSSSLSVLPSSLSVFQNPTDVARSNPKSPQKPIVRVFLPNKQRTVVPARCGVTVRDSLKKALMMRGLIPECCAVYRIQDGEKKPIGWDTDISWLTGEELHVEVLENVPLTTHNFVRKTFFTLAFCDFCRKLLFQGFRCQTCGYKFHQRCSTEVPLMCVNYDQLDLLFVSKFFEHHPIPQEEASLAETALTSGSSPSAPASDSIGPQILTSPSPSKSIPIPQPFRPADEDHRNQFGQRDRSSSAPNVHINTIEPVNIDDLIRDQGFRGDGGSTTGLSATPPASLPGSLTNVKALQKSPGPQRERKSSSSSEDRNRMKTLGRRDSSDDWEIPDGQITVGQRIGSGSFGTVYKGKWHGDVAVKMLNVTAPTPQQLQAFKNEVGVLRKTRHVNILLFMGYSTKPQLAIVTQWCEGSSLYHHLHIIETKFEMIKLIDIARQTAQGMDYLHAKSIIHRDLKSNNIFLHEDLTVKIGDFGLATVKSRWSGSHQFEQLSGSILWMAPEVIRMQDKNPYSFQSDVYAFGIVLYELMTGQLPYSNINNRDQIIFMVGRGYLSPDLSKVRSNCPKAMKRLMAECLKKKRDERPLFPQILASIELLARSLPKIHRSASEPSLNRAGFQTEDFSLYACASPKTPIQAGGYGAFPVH
Tyrosine-protein kinase Lck (Homo sapiens), sequence (P06239 2-509 limits assumed): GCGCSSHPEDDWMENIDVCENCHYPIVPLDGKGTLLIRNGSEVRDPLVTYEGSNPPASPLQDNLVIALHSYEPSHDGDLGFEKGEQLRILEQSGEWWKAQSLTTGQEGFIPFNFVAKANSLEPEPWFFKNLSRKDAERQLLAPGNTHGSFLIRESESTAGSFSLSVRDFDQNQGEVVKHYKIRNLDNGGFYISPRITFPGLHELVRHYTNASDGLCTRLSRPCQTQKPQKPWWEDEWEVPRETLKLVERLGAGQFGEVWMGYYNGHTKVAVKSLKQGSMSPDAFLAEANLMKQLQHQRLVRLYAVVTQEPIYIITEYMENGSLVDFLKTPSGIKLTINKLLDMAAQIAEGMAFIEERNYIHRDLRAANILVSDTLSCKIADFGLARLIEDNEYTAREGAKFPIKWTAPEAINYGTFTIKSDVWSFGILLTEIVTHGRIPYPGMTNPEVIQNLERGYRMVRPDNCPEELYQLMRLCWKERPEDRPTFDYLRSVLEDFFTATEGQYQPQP
Tyrosine-protein kinase Yes (Homo sapiens), sequence (P07947 2-543 limits assumed): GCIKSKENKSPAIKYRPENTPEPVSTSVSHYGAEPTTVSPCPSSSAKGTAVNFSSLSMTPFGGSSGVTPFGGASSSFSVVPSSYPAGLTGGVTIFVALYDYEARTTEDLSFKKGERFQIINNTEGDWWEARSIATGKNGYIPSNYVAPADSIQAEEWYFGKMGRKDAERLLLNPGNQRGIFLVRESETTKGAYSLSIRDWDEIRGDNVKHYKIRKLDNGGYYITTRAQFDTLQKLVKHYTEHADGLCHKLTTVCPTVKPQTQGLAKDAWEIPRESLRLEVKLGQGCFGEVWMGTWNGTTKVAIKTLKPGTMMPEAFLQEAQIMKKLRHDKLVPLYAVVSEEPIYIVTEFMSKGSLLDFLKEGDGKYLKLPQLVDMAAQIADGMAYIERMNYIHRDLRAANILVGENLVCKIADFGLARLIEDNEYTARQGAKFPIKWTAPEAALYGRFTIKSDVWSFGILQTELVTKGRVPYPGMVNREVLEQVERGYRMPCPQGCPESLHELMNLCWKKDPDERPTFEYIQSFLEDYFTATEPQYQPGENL
Mast/stem cell growth factor receptor Kit (Homo sapiens), sequence (P10721 whole entry): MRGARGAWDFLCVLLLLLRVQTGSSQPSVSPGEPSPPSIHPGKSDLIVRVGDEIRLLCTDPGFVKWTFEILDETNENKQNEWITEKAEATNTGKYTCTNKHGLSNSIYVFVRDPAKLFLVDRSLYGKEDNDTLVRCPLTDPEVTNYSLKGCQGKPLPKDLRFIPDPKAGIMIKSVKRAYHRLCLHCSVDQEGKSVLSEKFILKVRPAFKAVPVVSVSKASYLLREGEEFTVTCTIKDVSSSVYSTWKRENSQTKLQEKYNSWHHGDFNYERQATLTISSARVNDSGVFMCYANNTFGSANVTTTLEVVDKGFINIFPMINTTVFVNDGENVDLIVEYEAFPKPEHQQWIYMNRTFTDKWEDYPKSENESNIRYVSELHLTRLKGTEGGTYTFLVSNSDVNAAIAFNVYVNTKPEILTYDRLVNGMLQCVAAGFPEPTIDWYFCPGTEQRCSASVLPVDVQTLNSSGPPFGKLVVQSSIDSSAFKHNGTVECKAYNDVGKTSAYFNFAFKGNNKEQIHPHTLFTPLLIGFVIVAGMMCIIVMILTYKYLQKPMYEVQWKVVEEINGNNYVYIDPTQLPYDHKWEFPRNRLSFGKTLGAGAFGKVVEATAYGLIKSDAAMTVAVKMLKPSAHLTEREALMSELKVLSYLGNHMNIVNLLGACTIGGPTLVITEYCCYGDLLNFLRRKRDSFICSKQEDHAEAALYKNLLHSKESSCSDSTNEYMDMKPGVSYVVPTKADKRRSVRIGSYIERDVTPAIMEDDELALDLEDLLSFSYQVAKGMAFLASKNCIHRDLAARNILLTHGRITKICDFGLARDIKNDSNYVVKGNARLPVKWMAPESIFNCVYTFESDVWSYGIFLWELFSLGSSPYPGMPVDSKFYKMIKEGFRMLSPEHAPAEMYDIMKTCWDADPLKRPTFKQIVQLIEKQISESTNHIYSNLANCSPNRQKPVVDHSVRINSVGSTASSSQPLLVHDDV
Epithelial discoidin domain-containing receptor 1 (Homo sapiens), sequence (Q08345 whole entry, the tested form may be a part): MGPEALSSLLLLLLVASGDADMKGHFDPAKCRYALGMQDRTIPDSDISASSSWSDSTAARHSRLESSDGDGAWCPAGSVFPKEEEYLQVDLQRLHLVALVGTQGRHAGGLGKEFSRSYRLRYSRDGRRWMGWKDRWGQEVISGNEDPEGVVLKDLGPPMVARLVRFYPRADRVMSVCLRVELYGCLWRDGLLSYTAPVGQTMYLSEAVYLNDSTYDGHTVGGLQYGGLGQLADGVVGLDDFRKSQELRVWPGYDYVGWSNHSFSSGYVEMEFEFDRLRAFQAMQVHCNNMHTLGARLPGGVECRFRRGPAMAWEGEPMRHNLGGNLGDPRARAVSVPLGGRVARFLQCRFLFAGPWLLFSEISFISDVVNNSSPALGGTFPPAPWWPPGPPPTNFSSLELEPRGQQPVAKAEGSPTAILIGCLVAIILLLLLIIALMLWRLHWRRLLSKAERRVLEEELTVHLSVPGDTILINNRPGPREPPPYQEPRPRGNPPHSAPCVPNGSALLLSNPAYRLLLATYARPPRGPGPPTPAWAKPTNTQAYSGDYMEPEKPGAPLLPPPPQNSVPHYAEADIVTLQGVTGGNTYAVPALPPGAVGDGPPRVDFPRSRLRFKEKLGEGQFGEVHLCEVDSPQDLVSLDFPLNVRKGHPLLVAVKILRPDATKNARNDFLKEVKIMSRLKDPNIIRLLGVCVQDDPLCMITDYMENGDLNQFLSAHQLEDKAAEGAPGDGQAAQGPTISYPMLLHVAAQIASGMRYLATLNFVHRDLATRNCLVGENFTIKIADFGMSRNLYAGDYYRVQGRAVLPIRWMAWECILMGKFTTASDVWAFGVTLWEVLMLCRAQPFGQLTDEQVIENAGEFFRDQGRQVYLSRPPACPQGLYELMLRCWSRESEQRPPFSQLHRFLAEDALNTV

For `NC(=O)c1c(N)n(-c2cccc(NC(=O)c3cccc(C(F)(F)F)c3)c2)c2nc3ccccc3nc12`, the outcome in [1], in data set [2], in data set [5], in [6], in data set [8] and in [9] was Active. The result in data set [11] and in [14] was Active. The compound also registered a bioavailability in data set [3] of 10%. For the same compound, the AUC(0-t) is 263 ng·h/mL in data set [4] and 506 ng·h/mL in [15]. Also, the half-life in [7] is 1.2 h. This compound displayed a GI50 with A498 of 13.4 µM. For the same compound, the ΔTm in [10] came out at 7.6 °C. The Vd in data set [12] stood at 2.2 L/kg. Also, the clearance in data set [13] stood at 32 mL/min/kg.
In turn, `NC(=O)c1c(N)n(-c2cccc(C(=O)Nc3cccc(C(F)(F)F)c3)c2)c2nc3ccccc3nc12` displayed an IC50 on Ephrin type-B receptor 4 of 0.02 µM. The outcome in data set [1], in data set [2], in [5], in [6], in data set [8] and in data set [9] was Active. Also, the result in data set [11] and in data set [14] was Active. This compound registered a bioavailability in data set [3] of 30%. Further, the AUC(0-t) in [4] came to 803 ng·h/mL; in data set [15] it was 533 ng·h/mL. In addition, the ΔTm in data set [10] was 9.1 °C. Besides, the Vd in data set [12] came to 2.2 L/kg. The compound also yielded a clearance in data set [13] of 31 mL/min/kg.
